PMC11911394 (Nature Communications, 2025)
Each block holds one compound with its values, some of them ahead of it.

What was measured:
[1] = format: physicochemical; conditions: exciting with red light
Summary of the method: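 Steady-state UV-Vis absorption and fluorescence spectra were recorded on a plate reader in PBS pH 7.4 at 25 °C.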

[2] = test system: HeLa cells; test: Cell viability assay; format: cell-based; conditions: at the dose used for imaging; HeLa and HEK293T (Supplementary Fig. 8)
Summary of the method: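 HeLa cells were grown in MEM with phenol red, Glutamax I, 1 mM sodium pyruvate, 1% non-essential amino acids, 10% FBS and 1% penicillin–streptomycin at 37 °C and 5% CO₂. They were exposed to fluorogen at the indicated concentrations for 24 h. Viability was read as CellTiter-Glo luminescence on a plate reader, per kit protocol.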

[3] = test system: nirFAST; test: nirFAST labeling kinetics in live HeLa cells; format: cell-based; conditions: 10 µM fluorogen
[4] = test system: zebrafish larvae; test: Imaging of injected nirFAST-expressing HEK293T cells in zebrafish larvae; format: in vivo, zebrafish (Danio rerio); conditions: zebrafish larvae 4 dpf, 45 min of treatment
Summary of the method: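 HEK293T cells were transfected with a nirFAST-P2A-EGFP plasmid and, after 24 h, suspended at 10,000,000 cells/mL in serum-free DMEM. About 5–10 nL was microinjected near the heart of 2 dpf nacre larvae anesthetized with 0.02% MS-222. Larvae were raised at 28 °C, and green-positive ones were chosen. At 4 dpf they were incubated 45 min with fluorogen, anesthetized, mounted laterally in 0.8% low-melt agarose and imaged confocally.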

[5] = test system: LAMP1–mCherry–FIREtag and nir-FIREmate–KIF17; test: nirCATCHFIRE control of lysosome positioning; format: cell-based; conditions: HeLa cells co-expressing LAMP1–mCherry–FIREtag and nir-FIREmate–KIF17
[6] = test system: nirFAST; test: Characterization of nirFAST with prototypical FAST; format: physicochemical; conditions: fluorogen bound to nirFAST
Summary of the method: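 His-tag-purified protein came from E. coli BL21(DE3) or Rosetta(DE3)pLysS, induced overnight with 1 mM IPTG at 16 °C and isolated on Ni-NTA. Spectra were recorded in PBS pH 7.4 at 25 °C on a plate reader. Quantum yield was measured in 96-well plates against a reference fluorogen:protein complex. Protein was 40 µM, with fluorogen usually 6 to 0.375 µM, giving >99% complex.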

fluorescence of free fluorogen [1]: completely non-fluorescent
Structure (SMILES): COc1cc(/C=C/C=C2\SC(=S)NC2=O)cc(OC)c1O [HPAR-3,5DOM, (Z)-5-((E)-3-(4-hydroxy-3,5-dimethoxyphenyl)allylidene)-2-thioxothiazolidin-4-one]
toxicity for mammalian cells [2]: non-toxic
time to complete labeling of nirFAST after fluorogen addition [3]: complete within twenty seconds
detection of nirFAST-expressing HEK293T cells in larvae [4]: efficiently detected
effect on lysosome positioning [5]: displacement of lysosomes from the perinuclear region to the cell periphery

FQY of assembly with nirFAST [6]: 24%
Structure (SMILES): COc1cc(/C=C2\SC(=S)NC2=O)cc(OC)c1O [HBR-3,5DOM]

FQY of assembly with nirFAST [6]: 37%
Structure (SMILES): Cc1cc(/C=C2\SC(=S)NC2=O)cc(C)c1O [HBR-3,5DM]

Second part, the compound before the results:

Structure (SMILES): Cc1cc(/C=C2\SC(=S)NC2=O)c(C)cc1O [HBR-2,5DM]
fluorescence activation by nirFAST [6]: failed to activate efficiently the fluorescence

Structure (SMILES): Cc1cc(/C=C2\SC(=S)NC2=O)ccc1O [HMBR]
fluorescence activation by nirFAST [6]: failed to activate efficiently the fluorescence
